Columns and labels:
[1] = Binding affinity to Mycobacterium tuberculosis adenosine-5'-phosphosulfate reductase assessed as S-sulfocysteine formation at pH 5.5 by single turnover method in absence of thioredoxin
[2] = Dissociation constant, pKa at pH 6 to 9.5; format: physicochemical
[3] = Dissociation constant, pKa in solution; format: physicochemical
[4] = Binding affinity to Mycobacterium tuberculosis adenosine-5'-phosphosulfate reductase assessed as S-sulfocysteine formation at pH 7.5 by single turnover method
[5] = Binding affinity to Mycobacterium tuberculosis adenosine-5'-phosphosulfate reductase assessed as S-sulfocysteine formation at pH 9 by single turnover method
[6] = tested on: Mycobacterium tuberculosis; assay: Ratio of Kd for Mycobacterium tuberculosis adenosine-5'-phosphosulfate reductase in presence of 0.5 mM MgCl2 to Kd Mycobacterium tuberculosis adenosine-5'-phosphosulfate reductase in absence of MgCl2
[7] = Binding affinity to Mycobacterium tuberculosis adenosine-5'-phosphosulfate reductase assessed as S-sulfocysteine formation at pH 7.5 by single turnover method in presence of 0.5 mM MgCl2
[8] = Binding affinity to Mycobacterium tuberculosis adenosine-5'-phosphosulfate reductase assessed as S-sulfocysteine formation at pH 7.5 by single turnover method in absence of MgCl2
[9] = Displacement of [35S]APS from Mycobacterium tuberculosis adenosine-5'-phosphosulfate reductase by liquid scintillation counting
Method in brief: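 Purified enzyme; reduction of ³⁵S-APS to sulfite at 30 °C in 100 mM bis-tris propane pH 7.5, 5 mM DTT and 10 μM thioredoxin. Quenched with 2% charcoal containing 20 mM Na₂SO₃, then ³⁵S-sulfite in the supernatant counted by scintillation. k_obs taken at varied inhibitor levels with [³⁵S-APS] ≪ K1/2, fit to competitive inhibition (Ki taken as Kd). At least two independent experiments.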

[10] = tested on: Mycobacterium tuberculosis; assay: Ratio of Kd for Mycobacterium tuberculosis adenosine-5'-phosphosulfate reductase in presence of 2 mM MgCl2 to Kd Mycobacterium tuberculosis adenosine-5'-phosphosulfate reductase in absence of MgCl2
[11] = Binding affinity to Mycobacterium tuberculosis adenosine-5'-phosphosulfate reductase assessed as S-sulfocysteine formation at pH 7.5 by single turnover method in presence of 2 mM MgCl2
[12] = tested on: Mycobacterium tuberculosis; assay: Ratio of Kcat to Km of Mycobacterium tuberculosis adenosine-5'-phosphosulfate reductase; details: tested as the 35S-labelled form

## Nc1[nH]cnc2ncnc1-2 [ADENINE]
[1]
  Kd: ≥ 90000 µM

## Nc1ncnc2c1ncn2[C@@H]1O[C@H](COP(=O)(S)OP(=O)(O)O)[C@@H](O)[C@H]1O (stereo partly specified)
[1]
  Kd: 0.8 µM

## Nc1ncnc2c1ncn2[C@@H]1O[C@H](COP(O)(O)=S)[C@@H](O)[C@H]1O
[2]
  pKa: 7.7
[3]
  pKa: 7.7
[1]
  Kd: 3.3 µM

## Nc1ncnc2c1ncn2[C@@H]1O[C@H](COP(=O)(O)O)[C@@H](OP(=O)(O)O)[C@H]1O
[1]
  Kd: 770 µM

## Nc1ncnc2c1ncn2[C@@H]1O[C@H](COP(=O)(O)CP(=O)(O)O)[C@@H](O)[C@H]1O [PHOSPHOMETHYLPHOSPHONIC ACID ADENOSYL ESTER]
[1]
  Kd: 27 µM

## Nc1ncnc2c1ncn2[C@@H]1O[C@H](CO)[C@@H](O)[C@H]1O [ADENOSINE]
[1]
  Kd: 3000 µM

## Nc1ncnc2c1ncn2[C@@H]1O[C@H](COP(=O)(O)C(F)(F)P(=O)(O)O)[C@@H](O)[C@H]1O
[1]
  Kd: 13 µM

## Nc1ncnc2c1ncn2[C@@H]1O[C@H](COP(=O)(O)OP(N)(=O)O)[C@@H](O)[C@H]1O
[4]
  Kd: 410 µM
[5]
  Kd: 56.8 µM
[1]
  Kd: 410 µM

## Nc1ncnc2c1ncn2[C@@H]1O[C@H](COP(=O)(S)OS(=O)(=O)O)[C@@H](O)[C@H]1O (mixture of isomers)
[1]
  Kd: 43 µM

## Nc1ncnc2c1ncn2[C@@H]1O[C@H](COP(=O)(O)NP(=O)(O)O)[C@@H](O)[C@H]1O
[4]
  Kd: 257 µM
[5]
  Kd: 110 µM
[1]
  Kd: 260 µM

## Nc1ncnc2c1ncn2[C@@H]1O[C@H](COP(=O)(O)O)[C@@H](O)[C@H]1O [ADENOSINE PHOSPHATE]
[6]
  Ratio: 5
[7]
  Kd: 21 µM
[2]
  pKa: 8.1
[8]
  Kd: 5.4 µM
[9]
  Kd: 5.4 µM
[10]
  Ratio: 5
[11]
  Kd: 31 µM
[1]
  Kd: 5.4 µM

## Nc1ncnc2c1ncn2[C@@H]1O[C@H](COP(=O)(O)OP(=O)(O)S)[C@@H](O)[C@H]1O (stereo partly specified)
[2]
  pKa: 5.8
[3]
  pKa: 5.2
[1]
  Kd: 0.15 µM

## O[C@@H]1[C@H](O)[C@H](O)CO[C@H]1O [RIBOSE (PYRANOSE)]
[1]
  Kd: 680000 µM

## O=P(O)(O)OC[C@H]1O[C@@H](O)[C@H](O)[C@@H]1O
[1]
  Kd: 93 µM

## O=S(=O)(O)O [SULFURIC ACID]
[1]
  Kd: ≥ 310000 µM

## Nc1ncnc2c1ncn2[C@@H]1O[C@H](CO)[C@@H](OP(=O)(O)O)[C@H]1O
[1]
  Kd: 3200 µM

## Nc1ncnc2c1ncn2[C@@H]1O[C@H](COP(=O)(O)OS(=O)(=O)O)[C@@H](O)[C@H]1O
[12]
  kcat/Km: 2 ×10⁶ /M/s
[1]
  Kd: 0.2 µM
  Ki: 0.2 µM

## Nc1ncnc2c1ncn2[C@@H]1O[C@H](COP(N)(=O)O)[C@@H](O)[C@H]1O
[4]
  Kd: 100 µM
[5]
  Kd: 82 µM
[1]
  Kd: 100 µM

## Nc1ncnc2c1ncn2[C@@H]1O[C@H](COP(=O)(O)CS(=O)(=O)O)[C@@H](O)[C@H]1O
[1]
  Kd: 700 µM

## Nc1ncnc2c1ncn2[C@@H]1O[C@H](COP(=O)(O)OP(=O)(O)O)[C@@H](O)[C@H]1O [ADENOSINE DIPHOSPHATE]
[6]
  Ratio: 5
[7]
  Kd: 7.3 µM
[2]
  pKa: 6.4
[8]
  Kd: 4.3 µM
[10]
  Ratio: 5
[11]
  Kd: 20 µM
[1]
  Kd: 4.3 µM

## O=P(O)(O)O [PHOSPHORIC ACID]
[1]
  Kd: 66000 µM
